Results published in ChEMBL document CHEMBL4422635, “Structure-Based Discovery of a Subtype-Selective Inhibitor Targeting a Transient Receptor Potential Vanilloid Channel” (J Med Chem, 2019).
Each block holds one compound with its values, some of them ahead of it. Calls of active or inactive are those of the source. The calls are words filed in the database; no cut-off is given here.

Experiments:
[1] = biological target: T1, Transient receptor potential cation channel subfamily V member 2 (Mus musculus) (UniProt Q9WTR1); test: Inhibition of mouse TRPV2 expressed in HEK293T cells assessed as inhibition of 2-APB evoked currents at 10 uM at -60 mV holding potential by whole-cell patch clamp assay; format: cell-based
T1 sequence (whole entry): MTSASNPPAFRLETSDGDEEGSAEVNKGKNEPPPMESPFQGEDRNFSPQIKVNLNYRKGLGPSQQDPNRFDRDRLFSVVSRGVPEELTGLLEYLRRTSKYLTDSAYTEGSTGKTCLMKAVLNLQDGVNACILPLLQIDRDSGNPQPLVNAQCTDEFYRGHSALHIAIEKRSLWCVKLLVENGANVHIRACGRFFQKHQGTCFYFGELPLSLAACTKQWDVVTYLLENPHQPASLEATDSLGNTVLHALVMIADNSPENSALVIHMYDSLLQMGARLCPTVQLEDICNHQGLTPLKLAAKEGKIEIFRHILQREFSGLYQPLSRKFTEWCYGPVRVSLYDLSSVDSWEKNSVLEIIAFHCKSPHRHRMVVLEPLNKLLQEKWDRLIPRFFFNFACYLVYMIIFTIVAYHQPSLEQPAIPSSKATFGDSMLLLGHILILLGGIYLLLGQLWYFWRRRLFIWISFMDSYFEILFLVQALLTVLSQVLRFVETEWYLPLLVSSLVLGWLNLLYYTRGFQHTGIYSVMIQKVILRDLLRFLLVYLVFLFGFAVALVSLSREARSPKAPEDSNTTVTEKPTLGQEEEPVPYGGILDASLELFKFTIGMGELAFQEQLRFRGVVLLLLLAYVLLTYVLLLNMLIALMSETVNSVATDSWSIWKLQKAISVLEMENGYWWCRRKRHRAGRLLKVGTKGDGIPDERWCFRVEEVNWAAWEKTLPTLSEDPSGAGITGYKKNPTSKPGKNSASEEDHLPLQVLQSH
Procedure, shortened: (§1)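 Whole-cell voltage clamp of transiently transfected HEK293T cells co-expressing GFP, recorded 36-96 h post-transfection. Hold -60 mV; pipettes 3-7 MΩ. Bath 165 mM NaCl, 10 mM HEPES pH 7.3; pipette 140 mM KCl, 10 mM HEPES pH 7.3. Room temperature (~25 °C). IC50 from Hill fits of I/I0, the current ratio after vs before inhibitor; mean ± SEM.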

[2] = biological target: T1, Transient receptor potential cation channel subfamily V member 2 (Mus musculus); test: Antagonist activity at mouse TRPV2 expressed in HEK293T cells assessed as inhibition of 2-APB evoked currents at -60 mV holding potential by whole-cell patch clamp assay; format: cell-based; procedure, shortened: as §1
[3] = biological target: T2, Transient receptor potential cation channel subfamily V member 2 (Homo sapiens, UniProt Q9Y5S1); test: Antagonist activity at TRPV2 (unknown origin); procedure, shortened: as §1
T2 sequence (Q9Y5S1 whole entry): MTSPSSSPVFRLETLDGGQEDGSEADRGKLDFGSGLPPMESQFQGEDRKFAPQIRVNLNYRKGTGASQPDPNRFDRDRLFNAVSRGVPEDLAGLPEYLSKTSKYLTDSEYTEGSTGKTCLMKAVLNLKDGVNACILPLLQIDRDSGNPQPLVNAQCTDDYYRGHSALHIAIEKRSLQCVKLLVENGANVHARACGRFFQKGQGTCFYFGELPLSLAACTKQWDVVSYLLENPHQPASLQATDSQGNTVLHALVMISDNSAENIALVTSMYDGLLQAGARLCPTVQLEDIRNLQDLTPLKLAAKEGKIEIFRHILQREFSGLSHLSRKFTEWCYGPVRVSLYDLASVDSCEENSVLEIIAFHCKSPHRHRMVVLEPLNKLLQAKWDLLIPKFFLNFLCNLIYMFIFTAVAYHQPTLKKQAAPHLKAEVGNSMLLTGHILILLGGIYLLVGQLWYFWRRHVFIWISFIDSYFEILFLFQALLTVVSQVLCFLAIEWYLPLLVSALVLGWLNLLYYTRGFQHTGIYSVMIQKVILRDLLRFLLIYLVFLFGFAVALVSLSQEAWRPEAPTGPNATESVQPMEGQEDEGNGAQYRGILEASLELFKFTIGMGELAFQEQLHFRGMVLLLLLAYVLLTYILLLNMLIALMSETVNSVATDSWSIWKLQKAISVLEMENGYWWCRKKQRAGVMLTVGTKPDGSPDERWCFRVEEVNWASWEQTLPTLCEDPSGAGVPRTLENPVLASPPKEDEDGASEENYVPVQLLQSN

Mus musculus [4] = test: Antagonist activity at mouse TRPV2/LPAR1 expressed in LPA-stimulated HEK293T cells assessed as inhibition of 2-APB evoked currents at 1 uM dosed 3 mins after LPA stimulation by whole-cell patch clamp assay; procedure, shortened: as §1
Mus musculus [5] = test: Antagonist activity at mouse TRPV2/LPAR1 expressed in LPA-stimulated HEK293T cells assessed as inhibition of 2-APB evoked currents at 10 uM dosed 3 mins after LPA stimulation by whole-cell patch clamp assay; procedure, shortened: as §1

inhibition [1]: Active
inhibition [2]: Dose-dependent effect
Compound: COc1ccc(-c2cc(C(F)(F)F)nc(SCCC(=O)NCc3ccco3)n2)cc1

IC50 [3]: > 10 µM
Compound: COc1ccc(/C=C/C(=O)Nc2ccccc2C(=O)O)cc1OC [TRANILAST]

inhibition [2]: Dose-dependent effect
Compound: CN1CCN(c2cc(C(F)(F)F)nc(SCCC(=O)NCc3ccco3)n2)CC1

Compound: Cc1noc(-c2ccc(-c3ccc(CC(=O)O)cc3)cc2)c1NC(=O)O[C@H](C)c1ccccc1Cl
inhibition (Mus musculus [4]): Active
inhibition (Mus musculus [5]): Active
